From ChEMBL document CHEMBL1135975, “Design, synthesis, and evaluation of new noncross-linking pyrrolobenzodiazepine dimers with efficient DNA binding ability and potent antitumor activity” (2002)
Several values for one entry are separate records, joined by “and”; a condition that tells them apart may be missing. Equal entries are not always repeated.

Assays:
[1] = system: Tumor Cell line; test: In-vitro cytotoxicity of Drug molar concentration causing 50% cell growth inhibition against Human tumor cell lines; format: functional
Procedure, shortened: (§1)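 Sixty human tumor cell lines covering nine cancer types. Continuous drug exposure for 48 h, with growth or viability read by sulforhodamine B protein assay. Dose-response curves were run at a minimum of five concentrations at 10-fold dilutions. GI50 (50% growth inhibition) and TGI (0% growth) were calculated relative to control and reported as log mean graph midpoints across all cell lines.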

[2] = system: Colon carcinoma cell; test: Drug concentration causing 50% lethality against human cancer line of colon; format: functional
Procedure, shortened: (§2)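 Sixty-line human tumour panel screen: at least five concentrations at 10-fold dilutions, 48 h continuous exposure, growth read by sulforhodamine B protein stain. LC50 is the molar concentration giving 50% cell death (-50% growth) relative to control, as log LC50. Each cancer-type value is the average of 6-8 different cell lines.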

[3] = system: Tumor Cell line; test: In vitro cytotoxicity of drug concentration causing total cell growth inhibition; format: functional, Homo sapiens; conditions: read-out: Log TGI (converted); procedure, shortened: as §1
[4] = organism: Bos taurus; test: Thermal denaturation measured for calf thymus DNA after incubation at 37 degree at 0h.
Procedure, shortened: (§3)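 Calf thymus DNA (100 µM in phosphate) with ligand at 20 µM final, a 1:5 ligand/DNA molar ratio, added from concentrated MeOH solution. Buffer was 10 mM sodium phosphate with 1 mM EDTA, pH 7.00. Samples were incubated at 37 °C for 0 or 18 h, then heated at 1 °C/min over 40-90 °C with A260 monitored. Tm was taken from the d(A260)/dT maxima, and ∆Tm given relative to DNA alone.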

[5] = system: CNS carcinoma cell; test: Drug concentration causing 50% lethality against human cancer line of CNS; format: functional; procedure, shortened: as §2
[6] = system: Prostatic carcinoma cell; test: Drug concentration causing 50% lethality against prostate human cancer line; format: functional; conditions: read-out: Log LC50 (the source's name) (converted); procedure, shortened: as §2
[7] = system: Ovarian carcinoma cell; test: Drug concentration causing 50% lethality against ovarian human cancer line; format: functional; conditions: read-out: Log LC50 (the source's name) (converted); procedure, shortened: as §2
[8] = system: Melanoma cell; test: Drug concentration causing 50% lethality against human cancer line melanoma; format: functional; conditions: read-out: Log LC50 (the source's name) (converted); procedure, shortened: as §2
[9] = system: Breast carcinoma cell; test: Drug concentration causing 50% lethality against breast human cancer line; format: functional; procedure, shortened: as §2
[10] = system: Tumor Cell line; test: In vitro cytotoxicity of drug concentration causing 50% cell death; format: functional, Homo sapiens; conditions: read-out: Log LC50 (the source's name) (converted)
Procedure, shortened: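 Compound tested against sixty human tumour lines from nine cancer types, each line at at least five concentrations at 10-fold dilutions, 48 h continuous exposure, sulforhodamine B protein read-out. LC50 is the concentration causing 50% cell death (-50% growth) versus control. The value is the mean graph midpoint of log LC50 over all lines.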

[11] = system: Renal cancer cell line; test: Drug concentration causing 50% lethality against renal human cancer line; format: functional; conditions: read-out: Log LC50 (the source's name) (converted); procedure, shortened: as §2
[12] = system: Panel leukemia (Carcinoma cell lines); test: Drug concentration causing 50% lethality against human cancer line leukemia; format: functional; conditions: read-out: Log LC50 (the source's name) (converted); procedure, shortened: as §2
[13] = organism: Homo sapiens; test: Drug concentration causing 50% lethality against human cancer line nonsmall-cell lung; format: functional; conditions: read-out: Log LC50 (the source's name) (converted); procedure, shortened: as §2
[14] = organism: Bos taurus; test: Thermal denaturation measured for calf thymus DNA after incubation at 37 degree at 18 h.; procedure, shortened: as §3
[15] = Homo sapiens, Ovarian carcinoma cell
[16] = Homo sapiens, Renal cancer cell line

Q: With `COc1cc2c(cc1OCCCCOc1cc3c(cc1OC)C(=O)N1CCC[C@H]1C(=O)N3)N=C[C@@H]1CCCN1C2=O` as the molecule, how does the GI50 ([1]; Homo sapiens, Tumor Cell line) read?
A: The GI50 was 7.24 µM.

Q: What about the LC50 (50% lethal concentration) [2] of the same molecule?
A: The LC50 (50% lethal concentration) was 57.5 µM.

Q: And the TGI ([3]; Homo sapiens, Tumor Cell line)?
A: Its TGI is 20.4 µM.

Q: What about the ΔTm [4] of the same molecule?
A: Its ΔTm is 5 °C.

Q: And the LC50 [5]?
A: The LC50 was 45.7 µM.

Q: And the CC50 [6]?
A: Its CC50 is 67.6 µM.

Q: What about the CC50 [7, 15] of the same molecule?
A: The CC50 was 58.9 µM.

Q: What about the CC50 ([8]; Homo sapiens, Melanoma cell) of the same molecule?
A: Its CC50 is 41.7 µM.

Q: And the LC50 [9]?
A: Its LC50 is 53.7 µM.

Q: What about the CC50 ([10]; Homo sapiens, Tumor Cell line) of the same molecule?
A: Its CC50 is 50.1 µM.

Q: And the CC50 [11, 16]?
A: The CC50 was 55 µM.

Q: What about the CC50 [12] of the same molecule?
A: Its CC50 is 24.4 µM.

Q: What about the CC50 ([13]; Homo sapiens) of the same molecule?
A: The CC50 was 58.9 µM.

Q: And the ΔTm [14]?
A: Its ΔTm is 8.5 °C.

Q: Which GI50 [1] does the source give for `COc1cc2c(cc1OCCCCCOc1cc3c(cc1OC)C(=O)N1CCC[C@H]1C(=O)N3)N=C[C@@H]1CCCN1C2=O` here?
A: Its GI50 is 0.12 µM.

Q: What about the GI50 ([1]; Homo sapiens, Tumor Cell line) of the same molecule?
A: The GI50 was 0.115 µM.

Q: What about the TGI ([3]; Homo sapiens, Tumor Cell line) of the same molecule?
A: Its TGI is 2.24 µM.

Q: What about the TGI [3] of the same molecule?
A: The TGI was 1.12 µM.

Q: And the ΔTm [4]?
A: Its ΔTm is 14 °C.

Q: What about the CC50 [6] of the same molecule?
A: Its CC50 is greater than 100 µM.

Q: And the CC50 [7, 15]?
A: Its CC50 is 87.1 µM.

Q: And the CC50 [7]?
A: Its CC50 is 60.3 µM.

Q: What about the CC50 [8] of the same molecule?
A: Its CC50 is 10 µM and 3.31 µM.

Q: And the CC50 ([10]; Homo sapiens, Tumor Cell line)?
A: The CC50 was 44.7 µM.

Q: What about the CC50 [10] of the same molecule?
A: The CC50 was 27.5 µM.

Q: What about the CC50 [11, 16] of the same molecule?
A: The CC50 was 51.3 µM.

Q: What about the CC50 [11] of the same molecule?
A: Its CC50 is 44.7 µM.

Q: And the CC50 ([13]; Homo sapiens)?
A: Its CC50 is 58.9 µM.

Q: What about the CC50 [13] of the same molecule?
A: Its CC50 is 79.4 µM.

Q: And the ΔTm [14]?
A: The ΔTm was 17 °C.

Q: What does the source list for `COc1cc2c(cc1OCCCOc1cc3c(cc1OC)C(=O)N1CCC[C@H]1C(=O)N3)N=C[C@@H]1CCCN1C2=O`?
A: GI50 ([1]; Homo sapiens, Tumor Cell line): 13.2 µM; TGI ([3]; Homo sapiens, Tumor Cell line): 42.7 µM; ΔTm [4]: 6.5 °C; CC50 [6]: > 100 µM; CC50 [7, 15]: 95.5 µM; CC50 ([8]; Homo sapiens, Melanoma cell): 83.2 µM; CC50 ([10]; Homo sapiens, Tumor Cell line): 83.2 µM; CC50 [11, 16]: 91.2 µM; CC50 [12]: 33.1 µM; CC50 ([13]; Homo sapiens): > 100 µM; ΔTm [14]: 7 °C

Q: `COc1cc2c(cc1OCCCOc1cc3c(cc1OC)C(=O)N1CCC[C@H]1C=N3)N=C[C@@H]1CCCN1C2=O` was tested. Which ΔTm [4] did it give?
A: Its ΔTm is 10.2 °C.

Q: How did the ΔTm [4] turn out when `COc1cc2c(cc1O)N=C[C@@H]1CCCN1C2=O` was run?
A: Its ΔTm is 0.3 °C.

Q: What about the ΔTm [14] of the same molecule?
A: Its ΔTm is 0.7 °C.
